Experimental data reported in ChEMBL document CHEMBL1127734, “Selective ligands for rat A3 adenosine receptors: structure-activity relationships of 1,3-dialkylxanthine 7-riboside derivatives” (J Med Chem, 1994).
pKi: −log10 of the molar value.

How the values were obtained:
Adenosine receptor A3 = target: T1, Adenosine receptor A3 (Rattus norvegicus, UniProt P28647); assay: Displacement of specific [125]AB-MECA binding in membranes of CHO cells stably transfected with the rat A3-cDNA; type: cell membranes
T1 sequence (P28647 whole entry): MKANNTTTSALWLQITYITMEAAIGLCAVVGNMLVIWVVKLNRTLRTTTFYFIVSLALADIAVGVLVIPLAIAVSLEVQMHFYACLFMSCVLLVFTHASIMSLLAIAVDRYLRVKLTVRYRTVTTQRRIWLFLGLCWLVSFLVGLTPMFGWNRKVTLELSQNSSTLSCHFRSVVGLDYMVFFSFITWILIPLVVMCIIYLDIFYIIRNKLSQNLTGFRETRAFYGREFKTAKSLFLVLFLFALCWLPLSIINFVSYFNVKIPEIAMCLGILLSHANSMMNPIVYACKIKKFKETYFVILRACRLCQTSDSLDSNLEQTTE

[1] = target: Adenosine receptor A2a (Rattus norvegicus) (UniProt P30543); assay: Displacement of specific [3H]- CGS-21680 in rat striatal membranes A2a receptor at 10e-4 M concentration; type: cell membranes; conditions: Membrane
[2] = target: Adenosine receptors; A1 & A3 (Rattus norvegicus) (UniProt P25099+P28647); assay: Selectivity ratio (Ki's)for A1 and A3 receptors in rat brain; type: tissue-based
Summary of the method: (§1)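 Ratio of Ki values from rat A1 (cortical, [3H]PIA) or A2a (striatal, [3H]CGS 21680) binding over Ki from rat A3 binding ([125I]AB-MECA, CHO membranes). Where one value is only a percent displacement, a conservative boundary estimate of the ratio is given.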

[3] = target: Adenosine receptor A2a and A3 (Rattus norvegicus) (UniProt P30543+P28647); assay: Selectivity for A2a and A3 receptors in rat brain as ratio of Ki; type: tissue-based; summary of the method: as §1
Adenosine receptor A1 = target: T2, Adenosine receptor A1 (Rattus norvegicus, UniProt P25099); assay: Tested for the displacement of specific [3H]PIA in rat brain membranes of A1 receptor; type: cell membranes
T2 sequence (P25099 whole entry): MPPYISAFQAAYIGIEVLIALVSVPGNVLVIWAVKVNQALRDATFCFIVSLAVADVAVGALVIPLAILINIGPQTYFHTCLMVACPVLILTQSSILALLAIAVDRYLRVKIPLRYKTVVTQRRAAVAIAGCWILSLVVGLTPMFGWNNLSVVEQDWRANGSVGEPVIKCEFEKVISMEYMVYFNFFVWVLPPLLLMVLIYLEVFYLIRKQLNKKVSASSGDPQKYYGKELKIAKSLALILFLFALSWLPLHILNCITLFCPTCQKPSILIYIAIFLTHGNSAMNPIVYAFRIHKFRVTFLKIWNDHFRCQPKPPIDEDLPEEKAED

[4] = target: Adenosine receptor A2a (Rattus norvegicus) (UniProt P30543); assay: Displacement of [3H]- CGS-21680 from A2a receptor of rat striatal membrane at 3*10e-4 M
Summary of the method: (§2)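 Rat striatal membranes; [3H]CGS 21680 binding at A2a receptors. Adenosine deaminase (3 units/mL) present during membrane preparation, which includes a 30 °C, 30 min incubation, and during radioligand incubation.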

Adenosine receptor A2a = Adenosine receptor A2a (Rattus norvegicus, UniProt P30543); assay: Displacement of specific [3H]- CGS-21680 in rat striatal membranes A2a receptor; type: cell membranes, Membrane; summary of the method: as §2
[5] = target: Adenosine receptor A2a (Rattus norvegicus) (UniProt P30543); assay: Displacement of [3H]CGS-21680 from A2a receptor of rat striatal membrane at 10e-4 M; summary of the method: as §2
[6] = target: T3, Adenosine receptor A1 (Rattus norvegicus) (UniProt P25099); assay: Percent displacement of [3H]PIA from A1 receptor of rat brain membrane at 10e-4 M
T3 sequence (whole entry): T2 sequence (P25099 whole entry)
Summary of the method: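 A1 receptor binding in rat cortical membranes with [3H]-(R)-PIA. Adenosine deaminase (3 units/mL) present during membrane preparation, which includes a 30 °C, 30 min incubation, and during radioligand incubation. Result given as displacement of specific binding, as Ki or as percent displacement at the stated concentration.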

[7] = target: Adenosine receptor A2a (Rattus norvegicus) (UniProt P30543); assay: Displacement of [3H]CGS-21680 from A2a receptor of rat striatal membrane at 10e-5 M; summary of the method: as §2

Chain of Adenosine receptor A2a and A3 (Rattus norvegicus) (P30543 whole entry, looked up, one chain of several): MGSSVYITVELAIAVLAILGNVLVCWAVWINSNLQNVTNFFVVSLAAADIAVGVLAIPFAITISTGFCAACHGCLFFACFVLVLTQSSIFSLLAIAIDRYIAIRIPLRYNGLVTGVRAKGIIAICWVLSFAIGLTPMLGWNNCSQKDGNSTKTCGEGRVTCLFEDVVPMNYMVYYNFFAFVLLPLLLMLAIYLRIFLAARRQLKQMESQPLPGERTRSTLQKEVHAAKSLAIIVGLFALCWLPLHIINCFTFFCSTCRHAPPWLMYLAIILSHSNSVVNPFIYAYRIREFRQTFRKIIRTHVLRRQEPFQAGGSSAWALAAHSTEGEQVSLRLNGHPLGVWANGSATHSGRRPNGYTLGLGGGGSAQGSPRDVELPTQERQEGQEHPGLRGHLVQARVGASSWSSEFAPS
Chain of Adenosine receptor A2a (Rattus norvegicus) (P30543 whole entry): as the sequence (P30543 whole entry, looked up, one chain of several) above
Chain of Adenosine receptor A2a (P30543 whole entry): as the sequence (P30543 whole entry, looked up, one chain of several) above

| pKi (Adenosine receptor A3) | inhibition [1] | Selectivity ratio [2] | Selectivity ratio [3] | pKi (Adenosine receptor A1) | inhibition [4] | pKi (Adenosine receptor A2a) | inhibition [5] | inhibition [6] | inhibition [7] | SMILES |
| --- | --- | --- | --- | --- | --- | --- | --- | --- | --- | --- |
| 4.99 | 0% | 3 | > 10 | 4.51 |  |  |  |  |  | CCCCCCn1c(=O)c2c(ncn2C2O[C@H](C(=O)NC)[C@@H](O)[C@H]2O)n(CCCCCC)c1=O (some centres not stated) |
| 4.09 | 32% | 0.2 | > 1 | 4.80 |  |  |  |  |  | CCCn1c(=O)c2c(ncn2C2O[C@H](CO)[C@@H](O)[C@H]2O)n(CCC)c1=O (some centres not stated) |
| 5.49 |  | 1.2 | > 1 | 5.43 | 0% |  |  |  |  | CCCCn1c(=O)c2c(ncn2C2O[C@H](C(=O)OC)[C@@H](O)[C@H]2O)n(CCCC)c1=O (some centres not stated) |
| 3.64 |  | 0.04 | 0.23 | 5.04 |  | 4.27 |  |  |  | CCCCn1c(=O)c2c(ncn2C2O[C@H](C(=O)N(C)C)[C@@H](O)[C@H]2O)n(CCCC)c1=O (some centres not stated) |
| 5.22 |  | 0.69 | 3.2 | 5.38 |  | 4.71 |  |  |  | CCCCn1c(=O)c2c(ncn2C2O[C@H](CO)[C@@H](O)[C@H]2O)n(CCCC)c1=O (some centres not stated) |
| 5.85 |  | 1.6 | 3 | 5.65 |  | 5.37 |  |  |  | CCCCn1c(=O)c2c(ncn2C2O[C@H](CO)[C@@H](O)[C@H]2O)n(CCCC)c1=S (some centres not stated) |
| 4.89 |  | 0.17 | 0.67 | 5.66 |  | 5.06 |  |  |  | CCCCn1c(=O)c2c(ncn2C2O[C@H](CO)[C@@H](O)[C@H]2O)n(Cc2ccccc2)c1=O (some centres not stated) |
| 4.05 |  | 0.3 | > 1 | 4.57 |  |  | 2% |  |  | Cn1c(=O)c2c(ncn2C2O[C@H](CO)[C@@H](O)[C@H]2O)n(C)c1=O (some centres not stated) |
| 4.82 |  | 0.2 | 3.6 |  |  | 4.26 |  |  |  | CCCCn1c(=O)c2c(ncn2C2O[C@H](C(N)=O)[C@@H](O)[C@H]2O)n(CCCC)c1=O (some centres not stated) |
| 5.58 | 2% | 4.3 | > 1 |  |  |  |  |  |  | CCCCCn1c(=O)c2c(ncn2C2O[C@H](C(=O)NC)[C@@H](O)[C@H]2O)n(CCCCC)c1=O (some centres not stated) |
| 6.22 |  | 10 | 63 | 5.21 |  | 4.42 |  |  |  | CCCCn1c(=O)c2c(ncn2C2O[C@H](C(=O)NCC)[C@@H](O)[C@H]2O)n(CCCC)c1=O (some centres not stated) |
| 7.13 | 4% | > 1 | > 1 |  |  |  |  | 21% |  | COc1nc2c(c(=O)n(C)c(=O)n2C)n1C1O[C@H](CO)[C@@H](O)[C@H]1O (some centres not stated) |
| 5.32 |  | 1.8 | 9.8 | 5.06 |  | 4.33 |  |  |  | CCCCCn1c(=O)c2c(ncn2C2O[C@H](CO)[C@@H](O)[C@H]2O)n(CCCCC)c1=O (some centres not stated) |
| 4.37 |  | 0.23 |  | 5.01 |  |  |  |  | 7.8% | CCCCCCn1c(=O)c2c(ncn2C2O[C@H](CO)[C@@H](O)[C@H]2O)n(CCCCCC)c1=O (some centres not stated) |
